# Measured values from ChEMBL document CHEMBL1133742, “17beta-O-Aminoalkyloximes of 5beta-androstane-3beta,14beta-diol with digitalis-like activity: synthesis, cardiotonic activity, structure-activity relationships, and molecular modeling of the Na(+),K(+)-ATPase receptor” (J Med Chem, 2000).
# Assays:
# [1] = Percent increase in force of contraction in vitro determined using electrically driven guinea pig left atrium.; type: functional; conditions: Cavia porcellus, Cardiac atrium
# Summary of the method: (§1)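 Isolated guinea pig atria in solution bubbled with 95% O2/5% CO2, field-stimulated by platinum electrodes at 1 Hz (1 ms square pulses, twice threshold voltage). After 60 min equilibration, cumulative concentrations added, each held until maximal response or arrhythmia.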
# Cavia porcellus [2] = assay: Compound dose causing lethality in anesthetized guinea pig during slow intravenous infusion of 41.4 uM solution.; type: toxicity, organism-based; conditions: in vivo
# Summary of the method: (§2)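 Anesthetized guinea pigs with jugular vein cannula and tracheal intubation (spontaneous respiration); +dP/dt recorded. Compound dissolved in DMSO, diluted with physiological solution to 1% DMSO final, infused IV at 0.16 mL/min until death or up to 90 min. Starting infusate concentration was based on the atrial EC50. Doses for maximal inotropic effect and for death determined; ED80 taken from dose–response curves. Means ± SEM where possible.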
# [3] = target: Sodium/potassium-transporting ATPase; assay: In vitro inhibitory concentration against dog kidney Na+/K+ ATPase; type: protein-complex assay, Canis lupus familiaris
# Summary of the method: (§3)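 Na+,K+-ATPase isolated and purified from dog kidney. Inhibition measured as percent hydrolysis of 32P-ATP with versus without compound. […] Single-concentration entries report percent inhibition at the stated concentration. Compounds tested within 1–4 h of dissolution.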
# Cavia porcellus [4] = assay: Compound dose producing maximum increase in dP/dt, in anesthetized guinea pig during slow intravenous infusion of 41.4 uM solution.; type: functional; summary of the method: as §2
# Cavia porcellus [5] = assay: Compound dose producing maximum inotropic effect in anesthetized guinea pig during slow intravenous infusion of 41.4 uM solution.; type: functional; summary of the method: as §2
# Cavia porcellus [6] = assay: Compound dose producing 80% of increase in dP/dt in anesthetized guinea pig during slow intravenous infusion of 41.4 uM solution.; type: functional; summary of the method: as §2
# Cavia porcellus [7] = species: Cavia porcellus; assay: Concentration producing 50% of the maximal increase in the force of contraction in isolated guinea pig left atrium; type: functional; conditions: Cardiac atrium; summary of the method: as §1
# [8] = target: Sodium/potassium-transporting ATPase subunit alpha-1 (Canis lupus familiaris, UniProt P50997); assay: In vitro inhibitory concentration against dog kidney Na+,K+-ATPase
# Summary of the method: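 Na+,K+-ATPase isolated and purified from dog kidney. Inhibition measured as percent hydrolysis of 32P-ATP with versus without compound. Single-concentration entries report percent inhibition at the stated concentration. Compounds tested within 1–4 h of dissolution.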
# [9] = Compound at 100 uM was tested in vitro for the inhibition of dog kidney Na+/K+ ATPase; conditions: Canis lupus familiaris, target entry is the homologue from another species; summary of the method: as §3
# Cavia porcellus [10] = assay: Compound dose causing lethality in anesthetized guinea pig during slow intravenous infusion of 375 uM solution.; type: toxicity, organism-based; conditions: in vivo; summary of the method: as §2
# Cavia porcellus [11] = assay: Compound dose producing maximum inotropic effect in anesthetized guinea pig during slow intravenous infusion of 375 uM solution.; type: functional; summary of the method: as §2
# Cavia porcellus [12] = assay: Compound dose producing 80% of increase in dP/dt in anesthetized guinea pig during slow intravenous infusion of 375 uM solution.; type: functional; summary of the method: as §2
# Cavia porcellus [13] = assay: Compound dose producing maximum increase in dP/dt, in anesthetized guinea pig during slow intravenous infusion of 375 uM solution.; type: functional; summary of the method: as §2
# [14] = In vitro maximum inotropic effect on contractile force of an electrically driven guinea pig left atrium.; type: functional, Cavia porcellus, Cardiac atrium; summary of the method: as §1
# Cavia porcellus [15] = assay: Compound dose producing maximum increase in dP/dt, in anesthetized guinea pig during slow intravenous infusion of 1000 uM solution.; type: functional; summary of the method: as §2
# Cavia porcellus [16] = assay: Compound dose producing 80% of increase in dP/dt in anesthetized guinea pig during slow intravenous infusion of 1000 uM solution.; type: functional; summary of the method: as §2
# Cavia porcellus [17] = assay: Compound dose causing lethality in anesthetized guinea pig during slow intravenous infusion of 1000 uM solution.; type: toxicity, organism-based; conditions: in vivo; summary of the method: as §2
# Cavia porcellus [18] = assay: Compound dose producing maximum inotropic effect in anesthetized guinea pig during slow intravenous infusion of 1000 uM solution.; type: functional; summary of the method: as §2
# Cavia porcellus [19] = assay: Compound dose producing maximum inotropic effect in anesthetized guinea pig during slow intravenous infusion of 11.0 uM solution.; type: functional; summary of the method: as §2
# Cavia porcellus [20] = assay: Compound dose producing maximum increase in dP/dt, in anesthetized guinea pig during slow intravenous infusion of 11.0 uM solution.; type: functional; summary of the method: as §2
# Cavia porcellus [21] = assay: Compound dose causing lethality in anesthetized guinea pig during slow intravenous infusion of 11.0 uM solution.; type: toxicity, organism-based; conditions: in vivo; summary of the method: as §2
# Cavia porcellus [22] = assay: Compound dose producing 80% of increase in dP/dt in anesthetized guinea pig during slow intravenous infusion of 11.0 uM solution.; type: functional; summary of the method: as §2
# Cavia porcellus [23] = assay: Compound dose producing 80% of increase in dP/dt in anesthetized guinea pig during slow intravenous infusion of 12.8 uM solution.; type: functional; summary of the method: as §2
# Cavia porcellus [24] = assay: Compound dose producing maximum inotropic effect in anesthetized guinea pig during slow intravenous infusion of 12.8 uM solution.; type: functional; summary of the method: as §2
# Cavia porcellus [25] = assay: Compound dose causing lethality in anesthetized guinea pig during slow intravenous infusion of 12.8 uM solution.; type: toxicity, organism-based; conditions: in vivo; summary of the method: as §2
# Cavia porcellus [26] = assay: Compound dose producing maximum increase in dP/dt, in anesthetized guinea pig during slow intravenous infusion of 12.8 uM solution.; type: functional; summary of the method: as §2
# Cavia porcellus [27] = assay: Compound dose producing 80% of increase in dP/dt in anesthetized guinea pig during slow intravenous infusion of 51.2 uM solution.; type: functional
# Summary of the method: (§4)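 Anesthetized guinea pig; jugular vein cannula, trachea intubated, spontaneous respiration. After stabilization, compound in physiological solution with 1% DMSO (final) infused at 0.16 mL/min until death or up to 90 min. Infused concentration chosen from the paced guinea pig atria EC50. Read-out is +dP/dt. Doses for the maximal inotropic increase and for death were determined; ED80 (80% increase over basal) came from dose-response curves. Means ± SEM.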
# Cavia porcellus [28] = assay: Compound dose producing maximum inotropic effect in anesthetized guinea pig during slow intravenous infusion of 51.2 uM solution.; type: functional; summary of the method: as §4
# Cavia porcellus [29] = assay: Compound dose causing lethality in anesthetized guinea pig during slow intravenous infusion of 51.2 uM solution.; type: toxicity, organism-based; conditions: in vivo; summary of the method: as §2
# Cavia porcellus [30] = assay: Compound dose producing maximum increase in dP/dt, in anesthetized guinea pig during slow intravenous infusion of 51.2 uM solution.; type: functional; summary of the method: as §4
# Cavia porcellus [31] = assay: Compound dose producing maximum inotropic effect in anesthetized guinea pig during slow intravenous infusion of 220 uM solution.; type: functional; summary of the method: as §2
# Cavia porcellus [32] = assay: Compound dose producing maximum increase in dP/dt, in anesthetized guinea pig during slow intravenous infusion of 220 uM solution.; type: functional; summary of the method: as §2
# Cavia porcellus [33] = assay: Compound dose causing lethality in anesthetized guinea pig during slow intravenous infusion of 220 uM solution.; type: toxicity, organism-based; conditions: in vivo; summary of the method: as §2
# Cavia porcellus [34] = assay: Compound dose producing 80% of increase in dP/dt in anesthetized guinea pig during slow intravenous infusion of 220 uM solution.; type: functional; summary of the method: as §2
Structure (SMILES),Emax [1] [%],IC50 [3] [µM],EC50 (Cavia porcellus [7]) [µM],IC50 [8] [µM],Concentration giving maximal inotropic effect [14] [µM],other results
C[C@]12CC[C@H](O)C[C@H]1CC[C@@H]1[C@@H]2CC[C@]2(C)[C@@H](/C=N/OCCCN)CC[C@]12O.O=C(O)C(=O)O,126,0.02,0.18,,,LD (Cavia porcellus [2]): 0.663 µM/kg; Emax (Cavia porcellus [4]): 163%; Emax (Cavia porcellus [5]): 0.435 µM/kg; ED80 (Cavia porcellus [6]): 0.24 µM/kg
C[C@]12CC[C@H](O)C[C@H]1CC[C@@H]1[C@@H]2CC[C@]2(C)[C@@H](/C=C/C=O)CC[C@]12O,45,,4,0.25,,
C[C@]12CC[C@H](O)C[C@H]1CC[C@@H]1[C@@H]2CC[C@]2(C)[C@@H](/C=C/C=N\OCC(=O)O)CC[C@]12O,,> 100,,,,inhibition [9]: 40%
CC(/C=N/OCCCN)=C\[C@H]1CC[C@]2(O)[C@@H]3CC[C@@H]4C[C@@H](O)CC[C@]4(C)[C@H]3CC[C@]12C.O=C(O)C(=O)O,90,0.2,0.17,,,LD (Cavia porcellus [10]): 1.67 µM/kg; Emax (Cavia porcellus [11]): 0.884 µM/kg; ED80 (Cavia porcellus [12]): 0.447 µM/kg; Emax (Cavia porcellus [13]): 99%
CN(C)CCO/N=C/C=C/C=C/[C@H]1CC[C@]2(O)[C@@H]3CC[C@@H]4C[C@@H](O)CC[C@]4(C)[C@H]3CC[C@]12C.O=C(O)C(=O)O,145,,20,6.3,100,
C[C@]12CC[C@H](O)C[C@H]1CC[C@@H]1[C@@H]2CC[C@]2(C)[C@@H](/C=N/OCCCCN)CC[C@]12O.O=C(O)C(=O)O,92,0.5,2.9,,,Emax (Cavia porcellus [15]): 148%; ED80 (Cavia porcellus [16]): 1.41 µM/kg; LD (Cavia porcellus [17]): 14.8 µM/kg; Emax (Cavia porcellus [18]): 5.03 µM/kg
C[C@]12CC[C@H](O)C[C@H]1CC[C@@H]1[C@@H]2CC[C@]2(C)[C@@H](/C=C/C=C/CCCN)CC[C@]12O,73,,0.035,0.32,0.1,
CONCCC[C@H]1CC[C@]2(O)[C@@H]3CC[C@@H]4C[C@@H](O)CC[C@]4(C)[C@H]3CC[C@]12C,,> 100,,,,inhibition [9]: 40%
CN(C)CCO/N=C/C=C/[C@H]1CC[C@]2(O)[C@@H]3CC[C@@H]4C[C@@H](O)CC[C@]4(C)[C@H]3CC[C@]12C.O=C(O)C(=O)O,191,0.03,0.057,,0.3,Emax (Cavia porcellus [19]): 0.275 µM/kg; Emax (Cavia porcellus [20]): 110%; LD (Cavia porcellus [21]): 0.385 µM/kg; ED80 (Cavia porcellus [22]): 0.185 µM/kg
CCCO/N=C/C(C)=C/[C@H]1CC[C@]2(O)[C@@H]3CC[C@@H]4C[C@@H](O)CC[C@]4(C)[C@H]3CC[C@]12C,,> 10,,,,inhibition [9]: 40%
CN(C)CCON(C)C[C@H]1CC[C@]2(O)[C@@H]3CC[C@@H]4C[C@@H](O)CC[C@]4(C)[C@H]3CC[C@]12C,,> 100,,,,inhibition [9]: 20%
C[C@]12CC[C@H](O)C[C@H]1CC[C@@H]1[C@@H]2CC[C@]2(C)[C@@H](CCC=O)CC[C@]12O,,,,40,,
C[C@]12CC[C@H](O)C[C@H]1CC[C@@H]1[C@@H]2CC[C@]2(C)[C@@H](C=O)CC[C@]12O,79,,11,25,300,
C[C@]12CC[C@H](O)C[C@H]1CC[C@@H]1[C@@H]2CC[C@]2(C)[C@@H](/C=N/OCC(=O)O)CC[C@]12O,,> 100,,,,inhibition [9]: 0%
CC(/C=N/OCCN)=C\[C@H]1CC[C@]2(O)[C@@H]3CC[C@@H]4C[C@@H](O)CC[C@]4(C)[C@H]3CC[C@]12C.O=C(O)/C=C/C(=O)O,115,0.03,0.07,,,ED80 (Cavia porcellus [23]): 0.128 µM/kg; Emax (Cavia porcellus [24]): 0.201 µM/kg; LD (Cavia porcellus [25]): 0.292 µM/kg; Emax (Cavia porcellus [26]): 152%
C[C@H]1O[C@@H](O[C@H]2[C@@H](O)C[C@H](O[C@H]3[C@@H](O)C[C@H](O[C@H]4CC[C@@]5(C)[C@H](CC[C@@H]6[C@@H]5C[C@@H](O)[C@]5(C)[C@@H](C7=CC(=O)OC7)CC[C@]65O)C4)O[C@@H]3C)O[C@@H]2C)C[C@H](O)[C@@H]1O [DIGOXIN],184,,0.38,,1,ED80 (Cavia porcellus [27]): 0.205 µM/kg; dose to obtain Emax (Cavia porcellus [28]): 0.576 µM/kg; LD (Cavia porcellus [29]): 1.25 µM/kg; Emax (Cavia porcellus [30]): 167%
C/C(C=O)=C\[C@H]1CC[C@]2(O)[C@@H]3CC[C@@H]4C[C@@H](O)CC[C@]4(C)[C@H]3CC[C@]12C,,,,1.58,,
CN(C)CCO/N=C\CC[C@H]1CC[C@]2(O)[C@@H]3CC[C@@H]4C[C@@H](O)CC[C@]4(C)[C@H]3CC[C@]12C.O=C(O)C(=O)O,150,0.1,0.65,,,Emax (Cavia porcellus [31]): 3.65 µM/kg; Emax (Cavia porcellus [32]): 132%; LD (Cavia porcellus [33]): 7.83 µM/kg; ED80 (Cavia porcellus [34]): 0.814 µM/kg
C[C@]12CC[C@H](O)C[C@H]1CC[C@@H]1[C@@H]2CC[C@]2(C)[C@@H](CCCCCCCN)CC[C@]12O,43,,,1.25,100,
